Assay results published in ChEMBL document CHEMBL3352590, “How a β-D-glucoside side chain enhances binding affinity to thrombin of inhibitors bearing 2-chlorothiophene as P1 moiety: crystallography, fragment deconstruction study, and evaluation of antithrombotic properties” (J Med Chem, 2014).
Converted amounts (≈) assume the structure as drawn. The source made the active and inactive calls. The calls are words filed in the database; no cut-off is given here.

Assays:
[1] = molecular target: T1, Prothrombin (Bos taurus, UniProt P00735); test: Inhibition of bovine thrombin assessed as reduction in hydrolysis of chromogenic substrate S-2238 by Cheng-Prusoff equation analysis
[2] = molecular target: T2, Coagulation factor X (Homo sapiens, UniProt P00742); test: Inhibition of human factor10a assessed as reduction in hydrolysis of chromogenic substrate S-2765 by Cheng-Prusoff equation analysis
T2 sequence (P00742 41-179 limits assumed): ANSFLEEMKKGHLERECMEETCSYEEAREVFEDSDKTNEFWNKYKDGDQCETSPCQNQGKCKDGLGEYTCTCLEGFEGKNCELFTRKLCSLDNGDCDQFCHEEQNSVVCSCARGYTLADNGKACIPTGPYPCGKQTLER
T2 sequence (P00742 235-488 limits assumed): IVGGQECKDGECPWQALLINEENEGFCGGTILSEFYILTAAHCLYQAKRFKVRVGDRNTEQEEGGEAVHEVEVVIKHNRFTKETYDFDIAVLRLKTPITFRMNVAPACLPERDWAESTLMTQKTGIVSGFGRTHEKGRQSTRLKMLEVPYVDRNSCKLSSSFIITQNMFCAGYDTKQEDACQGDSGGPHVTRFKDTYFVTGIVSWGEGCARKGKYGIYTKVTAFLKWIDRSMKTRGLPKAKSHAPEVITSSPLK
Summary of the method: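 Chromogenic assay at pH 8: 2 nM human fXa with 0.04 mM S-2765, or 0.41 U/mL bovine thrombin with 0.05 mM S-2238 (final). Enzyme preincubated with inhibitor (0.01−100 nM or 0.01−100 μM, ≤1% DMSO); substrate added, A405 followed 5 min.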

[3] = molecular target: T2, Coagulation factor X; test: Inhibition of human factor10a assessed as reduction in hydrolysis of chromogenic substrate S-2765 at 1 mM by Cheng-Prusoff equation analysis
[4] = molecular target: Prothrombin (Bos taurus) (UniProt P00735); test: Inhibition of bovine thrombin assessed as reduction in hydrolysis of chromogenic substrate S-2238 at 1 mM by Cheng-Prusoff equation analysis
[5] = Stability in human plasma assessed as unhydrolyzed compound after 4 hrs at 37 degC by HPLC method; assay type: ADME, cell-free; conditions: read-out: Stability
Summary of the method: (§1)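 10 mM ACN stock diluted to 250 μM final in preheated 37 °C human serum (lyophilized, reconstituted in water). Incubation stopped at fixed times with ice-cold ACN; remaining parent measured by HPLC; first-order half-life derived.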

[6] = molecular target: T2, Coagulation factor X; test: Inhibition of human factor10a assessed as reduction in hydrolysis of chromogenic substrate S-2765 by Lineweaver-Burk analysis
Summary of the method: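 Human fXa fixed at 2 nM, S-2765 varied 25−200 μM, without or with inhibitor at four concentrations, pH 8, A405 initial rates; Lineweaver−Burk (1/v vs 1/[S]) plots used to assign inhibition type.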

[7] = Lipophilicity, logKw of the compound by RP-HPLC method; assay type: physicochemical
Summary of the method: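 RP-HPLC on C18 column at 25 °C, 1.0 mL/min, UV 288 nm; capacity factors k′ = (tR − t0)/t0 measured at MeOH volume fractions 0.8 to 0.4 in 0.05 steps; log k′w taken as the polycratic capacity factor.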

[8] = system: Plasma; test: Anticoagulant activity in recombinant tissue factor and procoagulant phospholipids-stimulated human citrated plasma assessed as increase in time required to generate first traces of thrombin at 2 to 10 uM by fluorometry based calibrated automated thrombography; assay type: functional, cell-free
Summary of the method: (§2)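 Pooled citrated human plasma spiked with test compounds at 0.01−10 μM or vehicle; 80 μL plasma incubated 10 min at 37 °C; thrombin generation triggered by low tissue factor, phospholipids and calcium. Lag-time, thrombin peak and endogenous thrombin potential (area under curve) read by calibrated automated thrombography and expressed as percent of vehicle control.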

[9] = system: Plasma; test: Anticoagulant activity in recombinant tissue factor and procoagulant phospholipids-stimulated human citrated plasma assessed as reduction in endogenous thrombin potential by fluorometry based calibrated automated thrombography; assay type: functional, cell-free; summary of the method: as §2
[10] = system: Plasma; test: Profibrinolytic activity in tissue factor-induced human plasma exposed to exogenous tissue plasminogen activator assessed as time needed to lyse 50% fibrin clot by turbidimetric assay; assay type: functional, cell-free
Summary of the method: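 Turbidimetric clot lysis at 37 °C: citrated human plasma spiked with compound or vehicle, plus phospholipids, t-PA (40 ng/mL stock), Tris-NaCl pH 7.4 and TF; clotting started with CaCl2. A405 read each minute for 3 h; lysis time from clot formation to midpoint of turbid-to-clear transition, as percent of vehicle; three independent plasma samples.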

[11] = Stability in 0.05 M pH 7.4 phosphate buffer containing 0.15 M KCl assessed as unhydrolyzed compound after 4 hrs at 37 degC; assay type: physicochemical; conditions: read-out: Stability
Summary of the method: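 10 mM acetonitrile stock diluted to 250 μM final in 0.05 M phosphate buffer pH 7.40 with 0.15 M KCl, 37 °C; samples withdrawn at t0 and fixed times, filtered and analysed by HPLC (UV 288 nm) for remaining unhydrolyzed compound.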

[12] = Aqueous solubility in pH 7.4 0.05 M phosphate buffer by HPLC method; assay type: physicochemical
Summary of the method: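 Excess solid (4−10 mg) in 0.05 M phosphate buffer pH 7.4 with 0.15 M KCl, shaken 1 h at 25 °C, then 15 min unshaken. Supernatant filtered and quantified by C18 HPLC (MeOH/0.05 M phosphate pH 4.5, UV 288 nm) against calibration curves of peak area.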

[13] = system: Plasma; test: Anticoagulant activity in recombinant tissue factor and procoagulant phospholipids-stimulated human citrated plasma assessed as increase in time required to generate first traces of thrombin at 10 uM by fluorometry based calibrated automated thrombography; assay type: functional, cell-free
Summary of the method: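 Pooled citrated human plasma spiked with test compound or vehicle (0.01−10 μM); clotting triggered by low tissue factor, phospholipids and calcium; thrombin generation followed by calibrated automated thrombography, 80 μL plasma preincubated 10 min at 37 °C. Lag-time = time to first traces of thrombin, expressed as percent of vehicle control plasma.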

[14] = system: Plasma; test: Anticoagulant activity in recombinant tissue factor and procoagulant phospholipids-stimulated human citrated plasma assessed as inhibition of thrombin peak by fluorometry based calibrated automated thrombography; assay type: functional, cell-free; summary of the method: as §2
[15] = Half life in human plasma at 37 degC by HPLC method; assay type: ADME, cell-free; summary of the method: as §1
[16] = molecular target: T1, Prothrombin; test: Inhibition of bovine thrombin assessed as reduction in hydrolysis of chromogenic substrate S-2238 by Lineweaver-Burk analysis
[17] = Homo sapiens, Plasma, read-out: IC50
[18] = Homo sapiens, Plasma, read-out: EC50

Row | SMILES | Ki [1] | Ki [2] | inhibition [3] | inhibition [4] | logKw [7] | Activity [8] | remaining at 4 h [11] | solubility [12] | fold change (FC) [13] | IC50 [14] | IC50 [9, 17] | EC50 [10, 18] | further results
1 | Nc1c(OCCCO)cccc1OCc1cc(-c2ccc(Cl)s2)on1 | 29.8 µM | 18.3 µM |  |  |  |  |  |  |  |  |  |  | 
2 | CC(C)N1CCC(C(=O)Nc2ccccc2OCCCO[C@@H]2[C@@H](O)[C@H](O)[C@@H](CO)O[C@H]2O)CC1 |  |  | 14% | 28% |  |  |  |  |  |  |  |  | 
3 | Nc1c(OCCCO[C@@H]2O[C@H](CO)[C@@H](O)[C@H](O)[C@H]2O)cccc1OCc1cc(-c2ccc(Cl)s2)on1 | 133 µM | 6.9 µM |  |  |  |  |  |  |  |  |  |  | 
4 | CC(C)N1CCC(C(=O)Nc2ccccc2OCc2cc(-c3ccc(Cl)s3)on2)CC1 |  | 0.0006 µM |  |  | 3.49 | Active | > 90% | 530 µM (≈ 244 µg/mL) | 3 | 10000 nM |  |  | remaining at 4 h [5]: > 90%; Ki [6]: 0.11 nM; IC50 [9]: Not Active; EC50 [10]: Not Active
5 | CC(=O)OC[C@H]1O[C@@H](OCCCOc2cccc(OCc3cc(-c4ccc(Cl)s4)on3)c2NC(=O)C2CCN(C(C)C)CC2)[C@H](OC(C)=O)[C@@H](OC(C)=O)[C@@H]1OC(C)=O | 0.16 µM | 0.00025 µM |  |  | 5.07 | Active | > 90% | < 1 µM | 9 | 1200 nM | 10 µM | 1800 nM | half-life [15]: 168 min
6 | CC(C)N1CCC(C(=O)Nc2ccccc2)CC1 |  |  | 13% | 16% |  |  |  |  |  |  |  |  | 
7 | COc1ccccc1NC(=O)C1CCN(C(C)C)CC1 |  |  | 16% | 0% |  |  |  |  |  |  |  |  | 
8 | CC(C)N1CCC(C(=O)Nc2c(OCCCO[C@@H]3O[C@H](CO)[C@@H](O)[C@H](O)[C@H]3O)cccc2OCc2cc(-c3ccc(Cl)s3)on2)CC1 | 0.1 µM | 9e-05 µM |  |  | 3.07 | Active | > 90% | 7330 µM (≈ 5100 µg/mL) | 15 | 300 nM | 3.4 µM | 300 nM | remaining at 4 h [5]: > 90%; Ki [6]: 0.87 nM; Ki [16]: 96 nM
9 | Nc1ccccc1OCc1cc(-c2ccc(Cl)s2)on1 | 31 µM | 11.6 µM |  |  |  |  |  |  |  |  |  |  | 
10 | CC1CNc2c(cccc2S(=O)(=O)N[C@@H](CCCNC(=N)N)C(=O)N2CC[C@@H](C)C[C@@H]2C(=O)O)C1 (stereo not given in full) [ARGATROBAN] |  |  |  |  |  |  |  |  |  | 1900 nM | 2.4 µM | 600 nM | 
